Assay outcomes from PubChem BioAssay.
Hits are enriched below; roughly 4% of the tested compounds scored in any of these assays.
Insulin prom inh – TRM-6 insulin promoter activity inhibition. 130,000 compounds, 0.9% hits. TRM-6 cells (human fetal islet line), insulin promoter-eGFP reporter, imaging; reporter expression induced with tamoxifen. inhibition, % at 2 µM;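 active means inhibition above the mean plus 3 SD, with well images judged a real hit on visual review, cut at about 60% in these data, passing the limit was not always enough; inconclusive means inhibition over the cutoff but images rejected on review; inactive means inhibition not above the cutoff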
Mdm2 ligase inh – inhibitors of human Mdm2 E3 ubiquitin ligase; Q00987; cell-based MDM2 ubiquitination luciferase reporter, 2 h; 0 = plate control, 100 = twice control, blank-subtracted; signal enhancement, % at 5 µM; 210,000 compounds, 0.11% hits; AID 1230;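 active means signal enhancement of 30% or more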;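 further: luminescence tracks abundance of the self-degrading MDM2-luciferase fusion protein; higher signal means inhibition of MDM2 E3 ligase activity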
Target sequence (Q00987 whole entry, looked up, the tested form may be a part): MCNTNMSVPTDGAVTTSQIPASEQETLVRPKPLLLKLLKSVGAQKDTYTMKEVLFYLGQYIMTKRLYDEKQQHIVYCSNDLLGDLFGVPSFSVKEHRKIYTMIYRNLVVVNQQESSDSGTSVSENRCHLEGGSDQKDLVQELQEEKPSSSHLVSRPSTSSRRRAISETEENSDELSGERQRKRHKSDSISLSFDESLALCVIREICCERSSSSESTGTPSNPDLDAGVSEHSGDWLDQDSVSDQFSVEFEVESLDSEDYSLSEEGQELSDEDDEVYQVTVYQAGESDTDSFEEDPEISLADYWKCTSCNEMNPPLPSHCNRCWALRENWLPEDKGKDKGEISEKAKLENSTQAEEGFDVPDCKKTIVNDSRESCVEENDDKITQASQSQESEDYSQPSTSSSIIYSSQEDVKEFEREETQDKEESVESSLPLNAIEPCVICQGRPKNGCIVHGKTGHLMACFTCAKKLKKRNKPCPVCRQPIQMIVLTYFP
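Timing – 2 h compound exposure at 37 °C · Assay system – mammalian cells stably expressing self-ubiquitinating, self-degrading MDM2 E3–luciferase fusion · Amount – 2000 cells seeded into each well · Measure – % luminescence enhancement versus blank-corrected plate control mean · Measured by – SteadyLite luminescence, 15 min reagent step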
RAM inhibit – inhibitors of the yeast RAM network. S. cerevisiae dse1pr::URA3 reporter, 5-FOA growth OD615, 2 d; analog-sensitive cbk1-as2 kinase mutant strain. inhibition, % at 50 µM. 190,000 compounds, 1.8% hits;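 active means inhibition above a set limit, 3 SD over mean compound inhibition, cut at about 8.4% in these data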;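 further: 0% = DMSO-only wells with no growth and 100% = 10 µM 1-NA-PP1 full growth; inhibition rescues growth on 5-FOA so higher OD means more RAM inhibition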
Yeast growth inh – yeast BB579 growth reduction in restrictive medium; 140,000 compounds, 0.51% hits; AID 804; inhibition, % at 10 µM; S. cerevisiae BB579 growth, OD615, 48 h;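 active means inhibition above a set limit, 3 SD over the mean compound inhibition, cut at about 44% in these data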
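Test system: DeaD yeast strain BB579 / Buffer or medium: restrictive glucose-based CSMM-D medium / Doses: single 10 µM dose / Schedule: 4 h cell preincubation, 48 h compound exposure, 30 °C humidified / Technique: culture absorbance at 615 nm / Controls: amphotericin B positive control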
Yeast life ext – extends the lifespan of yeast. S. cerevisiae growth with nicotinamide, OD615; deaD strain in restrictive glucose medium. inhibition of the nicotinamide effect, % at 10 µM. 130,000 compounds, 0.68% hits;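 active means inhibition above a set limit, placed 3 SD over the median of all compounds, cut at about 26% in these data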;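 further: 0% = nicotinamide-treated wells and 100% = cells grown without nicotinamide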
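Test system: DeaD-strain S. cerevisiae / Buffer or medium: restrictive glucose medium / Also added: nicotinamide 1.5 mM / Doses: one concentration, 10 µM, DMSO 0.25% / Schedule: 48 h at 30 °C / Signal: OD615 measurement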
Measles CPE – protection of cells from measles virus | protection (pct of control), % at 4 µM | 140,000 compounds, 1.5% hits | Measles virus-infected cells, CPE protection, absorbance; in the data active means protection mostly above about 24%, no sharp cut-off; inactive means mostly below about 26%
An asterisk follows results filed as active; ? = inconclusive; . = no result shown.

SMILES | Insulin prom inh | Mdm2 ligase inh | RAM inhibit | Yeast growth inh | Yeast life ext | Measles CPE
CC1(C)OC(=O)C(=CNn2cnc3ccccc3c2=O)C(=O)O1 | 82* | -16 | 3 | -24 | -7 | 18
CCc1ccc(/C=N/n2c(C)cc(C)c(C#N)c2=O)cc1 | 39 | 0 | 0 | 1 | -4 | 14
COc1ccc(C2C3=C(CC(C)(C)CC3=O)Nc3c2c(=O)[nH]c2nc(C)nn32)cc1 (stereo not drawn) | 27 | -25 | 1 | -1 | -10 | 16
CCNC(=S)N(CCc1c(C)[nH]c2ccc(C)cc12)Cc1cccs1 | 3 | -4 | 5 | . | . | .
CCCOc1ccccc1Cn1c(=O)oc2ccc(C)cc21 | 19 | -10 | 1 | -26 | -6 | 2
CCC(=O)NC(/C=C/c1ccccc1)c1cc([N+](=O)[O-])c2cccnc2c1O (stereo not drawn) | . | -18 | 11* | -3 | -3 | 8
CN(C)c1ccc(/C=N/NC(=O)CN(c2cccc(Cl)c2)S(C)(=O)=O)cc1Br | -10 | -8 | 0 | -24 | -12 | 10
COc1ccccc1NC(=O)Nc1ccc(Cl)c(S(=O)(=O)Nc2ccccc2OC)c1 | -14 | -13 | 8.4* | -24 | 2 | 12
CC1=C(C(=O)OCc2ccccc2)C(c2ccc3ccccc3c2)NC(=O)N1CCCCCC(=O)O (stereo not drawn) | 30 | . | 7 | -33 | 26 | 16
CCCCN1C(=O)/C(=C/C=C2\Oc3ccccc3N2CC)SC1=S | . | 2 | 6 | . | . | .
CC(=O)/C(C#N)=C1\NC(=O)C(Cc2ccccc2)S1 (stereo not drawn) | . | -6 | 0 | -1 | 14 | 91*
C=C(C)COc1ccc(-c2[nH]ncc2-c2ccccc2)c(O)c1 | -13 | -15 | -1 | 88* | -17 | 39
COc1ccc(C(C)=O)cc1CSc1nnc(-c2ccc(Cl)cc2)n1-c1ccccc1 | -23 | 6 | 5 | -67 | 7 | 3
O=C(/C=C/Nc1ccc(Cc2ccc(N/C=C/C(=O)C(F)(F)F)cc2)cc1)C(F)(F)F | . | -9 | 5 | -26 | 3 | 26
CC(C)=C(C#N)c1nc2ccccc2s1 | -95 | -2 | 1 | 0 | -16 | 9
COc1ccc(C(=O)N=c2sc3c(C)ccc(OC)c3n2C)cc1 | . | -26 | 1 | 17 | -10 | 16
CSc1ccc(OC2CCCCC2NS(=O)(=O)c2ccc(Cl)cc2)cc1 (stereo not drawn) | 100* | -7 | 5 | -19 | 5 | 13
Cc1ccc(OCC(=O)Nc2ccc(S(=O)(=O)Nc3onc(C)c3C)cc2)cc1 | 50 | -1 | 10* | -49 | -8 | 13
CCC(NC(=O)c1ccc([N+](=O)[O-])cc1[N+](=O)[O-])c1ccccc1 (stereo not drawn) | -80 | -6 | 3 | -28 | 2 | 5
CCOC(=O)c1c(-c2ccc(OC)cc2)csc1NC(=O)COc1ccc2c(C)cc(=O)oc2c1 | . | -20 | 4 | -19 | 0 | 9
CC1=CS/C(=C(/C#N)C(=O)N2CCOCC2)N1c1ccccc1 | -29 | -3 | 0 | -12 | -5 | 3
Cc1ccc(C(=O)NC(=S)N2CCN(C)CC2)cc1 | -14 | -5 | 1 | -6 | -5 | 7
c1ccc2c(c1)Cn1c-2nc2ccccc21 | 95* | -9 | -1 | 31 | -22 | 17
O=C(NCc1ccc2c(c1)OCO2)c1ccc(CSCc2ccc(Cl)cc2)o1 | -20 | 3 | 7 | -32 | 6 | 19
Cc1ccc2n(n1)c(=O)c(Cc1ccccc1)c([O-])[n+]2-c1ccccc1 | -3 | -4 | 0 | 0 | 4 | 22
SMILES | Insulin prom inh | Mdm2 ligase inh | RAM inhibit | Yeast growth inh | Yeast life ext | Measles CPE
Cc1ccc(/C=N\NC(=O)c2cc(OCC(F)(F)F)ccc2OCC(F)(F)F)cc1 | . | -6 | 3 | -51 | -8 | 6
COc1cc(/C=C/C(=O)NC(C)C)ccc1OCc1ccccc1 | 6 | 1 | 3 | -18 | -4 | 88*
CCNS(=O)(=O)c1ccc(CCC(=O)Nc2cc(Cl)ccc2Oc2ccccc2)cc1 | . | -1 | 11* | -32 | -14 | 3
Cc1cc(/C=C2/NC(=O)N(Cc3ccccc3F)C2=O)c(C)n1-c1ccccn1 | 17 | 9 | 4 | -52 | 6 | 4
CCCCCCNC(=O)c1c(O)c2cccc3c2n(c1=O)CCC3 | . | -8 | 1 | -55 | 24 | 7
O=C(c1ccc([N+](=O)[O-])cc1)N1CCN(c2cccc3[nH]ccc23)CC1 | . | 1 | . | . | . | .
CS(=O)(=O)N1CCCC(C(=O)NCc2ccccc2Cl)C1 (stereo not drawn) | -37 | -19 | 2 | -41 | 3 | 42*
COc1ccc(N)c2c1C(=O)c1ccccc1C2=O | . | 4 | 0 | 71* | -9 | 7
CN1CCN(C(=O)C23CC4CC(C2)CC(c2ccccc2)(C4)C3)CC1 | . | -2 | 3 | . | . | .
Cc1ccc(N2C(=O)C3C(C2=O)N2C(c4cccs4)C4C(=O)N(c5ccc(C)cc5)C(=O)C4N2C3c2cccs2)cc1 (stereo not drawn) | . | 7 | 8.6* | -11 | 1 | 10
COc1cccc(Nc2nc3ccccc3nc2-n2nc(C)cc2C)c1 | . | 0 | 8 | 16 | -10 | 2
CCN(CC)C(=O)N1c2ccccc2C=Cc2ccccc21 | -31 | 11 | 1 | -31 | -1 | 57*
CC1CCCCN1C(=S)Nc1ccc2nc3n(c(=O)c2c1)CCCCC3 (stereo not drawn) | -20 | -1 | 2 | -52 | 56* | 12
COC(=O)c1[nH]c2ccccc2c1NC(=O)CN1CCN(C(=O)c2ccco2)CC1 | 91* | 11 | 1 | -41 | -7 | 6
Oc1c(Cl)cc(Cl)c2c1NCCC2 | 18 | 2 | -1 | 99* | -26 | 12
CCOC(=O)c1cnn(-c2nc(-c3ccccc3)cs2)c1C(F)(F)F | -19 | -24 | 10* | 2 | -27 | 13
Cc1cc(C)c2nc(NNC(=O)c3cc(=O)c4ccccc4o3)sc2c1 | . | 3 | 9.5* | . | . | .
COc1cccc(-c2cc(C(F)(F)F)nc(NCc3ccco3)n2)c1 | -9 | -8 | 8.9* | -72 | -9 | 10
Cn1cccc1C(=O)C(=O)Nc1ccccc1C(F)(F)F | 0 | -4 | 3 | . | . | .
C=C(C)COc1ccc(-c2[nH]ncc2Oc2cccc(OC)c2)c(O)c1 | -36 | -17 | 4 | 75* | -31 | 6
Cc1ccc(NC(=S)Nc2ccc(Cl)c(Cl)c2)c(OC(F)F)c1 | . | -11 | -2 | 85* | -8 | 2
O=c1[nH]c(=O)n(Cc2ccccc2)c2c1C(C(F)(F)F)(C(F)(F)F)N=C(c1ccco1)N2 | 37 | -7 | 2 | 18 | -6 | 5
Cc1ccc([N+](=O)[O-])cc1NC(=O)C(Sc1ccccc1)c1ccccc1 (stereo not drawn) | -80 | -2 | 9.1* | -53 | -1 | 9
CCOC(=O)NCCc1c(C)nc2c(c(C)nn2C(C)(C)C)c1C | . | -2 | 2 | -29 | -4 | 0
Cc1cc(C)nc(SCC(=O)Nc2ncc3c(n2)CC(C)(C)CC3=O)n1 | 16 | 1 | 0 | -41 | -9 | 12
C/C(=N\Nc1ccc([N+](=O)[O-])cc1)c1ccc(N)cc1 | 6 | -12 | -2 | 97* | -10 | .
